Assay results taken from ChEMBL document CHEMBL1131166, “Bisphenols that stimulate cells to release alkali metal cations: a structure-activity study” (1998).

Tests used:
Type in all cases: functional, Cercopithecidae
COS-7 [1] = experiment: (§1) Fraction of total radioactivity [86Rb] remaining with the compound at a concentration of 10 uM in COS-7 cells
Procedure, shortened: (§2)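 COS-7 cells grown in DMEM + 10% FCS to 85–98% confluence, loaded ~4 μCi 86RbCl in BSS (HEPES, pH 7.2) 90 min at 37 °C, washed thrice ice-cold BSS, reincubated 37 °C with medium replaced every 10 min; compound (DMSO stock diluted ≥5000-fold in BSS) present 40 min from 20 min. Cell-retained 86Rb at 60 min as fraction of initial total (cells + media); mean ± SD, three experiments.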

COS-7 [2] = experiment: Fraction of total radioactivity [86Rb] remaining with the compound at a concentration of 0.1 uM in COS-7 cells and value; procedure, shortened: as §2
COS-7 [3] = experiment: Fraction of total radioactivity [86Rb] remaining with the compound at a concentration of 1 uM in COS-7 cells; procedure, shortened: as §2
COS-7 [4] = experiment: Fraction of total radioactivity [86Rb] remaining with the compound at a concentration of 0 uM in COS-7 cells; procedure, shortened: as §2
COS-7 [5] = experiment: Fraction of total radioactivity [86Rb] remaining with the compound at a concentration of 0.01 uM in COS-7 cells; procedure, shortened: as §2
COS-7 [6] = experiment: as §1; remark: listed apart in the source
Procedure, shortened: (§3)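 COS-7 cells grown in DMEM with 10% FCS at 37 °C under 5% CO2 until 85–98% confluent. Loaded with about 4 μCi ⁸⁶RbCl in HEPES BSS (pH 7.2) for 90 min at 37 °C, then washed in ice-cold BSS. Reincubated at 37 °C with medium changed every 10 min; compound in BSS (DMSO ≥5000-fold diluted) given for the last 40 min. Read-out is the cell-retained fraction of total ⁸⁶Rb at 60 min by scintillation counting, mean ± SD of three experiments.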

COS-7 [7] = experiment: Fraction of total radioactivity [86Rb] remaining with the compound at a concentration of 0.1 uM in COS-7 cells; procedure, shortened: as §3

Oc1ccc(Cc2ccc(O)cc2)cc1
Fraction of accumulated 86Rb remaining. (COS-7 [1]): 0.581

Oc1ccc2ccccc2c1-c1c(O)ccc2ccccc12
Fraction of accumulated 86Rb remaining. (COS-7 [1]): 0.565

OCCOc1ccc(C2(c3ccc(OCCO)cc3)c3ccccc3-c3ccccc32)cc1
Fraction of accumulated 86Rb remaining. (COS-7 [1]): 0.486

Nc1ccc(C2(c3ccc(N)cc3)c3ccccc3-c3ccccc32)cc1
Fraction of accumulated 86Rb remaining. (COS-7 [1]): 0.419

Oc1ccc(C2(c3ccc(O)cc3)c3ccccc3-c3ccccc32)cc1
Fraction of accumulated 86Rb remaining. (COS-7 [2]): 0.147 | Fraction of accumulated 86Rb remaining. (COS-7 [3]): 0.006 | Fraction of accumulated 86Rb remaining. (COS-7 [1]): 0.003 | Fraction of accumulated 86Rb remaining. (COS-7 [4]): 0.556 | Fraction of accumulated 86Rb remaining. (COS-7 [5]): 0.532

Oc1ccc(-c2ccc(O)cc2)cc1
Fraction of accumulated 86Rb remaining. (COS-7 [6]): 0.604

O=C1OC(c2ccc(O)cc2)(c2ccc(O)cc2)c2ccccc21 [PHENOLPHTHALEIN]
Fraction of accumulated 86Rb remaining. (COS-7 [3]): 0.234 | Fraction of accumulated 86Rb remaining. (COS-7 [1]): 0.091 | Fraction of accumulated 86Rb remaining. (COS-7 [4]): 0.503 | Fraction of accumulated 86Rb remaining. (COS-7 [7]): 0.472 | Fraction of accumulated 86Rb remaining. (COS-7 [5]): 0.461
